Compound activity (PubChem BioAssay)
Most compounds without a hit are left out; they make up all but 1.3% or so of the library.
AF4-AF9 inh: MLL-AF4/AF9 protein interaction inhibition. P42568. AlphaScreen, biotin-AF4 peptide binding to FLAG-AF9. inhibition, % at 10 µM. 0.47% of 350,000 active;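 active = every replicate reaching a set inhibition limit, whatever the replicate mean, cut at about 25% in these data; inconclusive = mean inhibition reaches that limit but some replicates miss it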
RAD54 inh: blocks human RAD54 Holliday junction branch migration; FAM/BHQ fluorescence; AID 602329; 0.14% of 360,000 active; inhibition, % at 10.4 µM;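 active = mean normalized replicate activity at least 40 and at least half of replicates scoring 40 or more; inconclusive = only one of the two criteria met; inactive = mean below 40 and under half of replicates reaching 40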;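 note: inhibitors cause a drop in the FAM fluorescence signal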
GSIS activator: GLuc luminescence reporter in INS-1E cells, primary screen for activators of glucose-dependent secretion of insulin; 0.61% of 370,000 active; activation, % at 16.6 µM; INS-1E GLuc reporter insulin secretion, 2-3 h;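 active = lowest replicate activation of at least 40%, so every replicate reaches that level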
RAD52 inh: blocks human RAD52 DNA annealing; inhibition, % at 18.7 µM; P43351; 0.46% of 360,000 active; AID 651710; recombinant RAD52 DNA annealing, FRET fluorescence;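 active = every replicate showing at least 50% inhibition; inconclusive = mean inhibition at least 50% but not in every replicate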
Target sequence (P43351 whole entry, looked up): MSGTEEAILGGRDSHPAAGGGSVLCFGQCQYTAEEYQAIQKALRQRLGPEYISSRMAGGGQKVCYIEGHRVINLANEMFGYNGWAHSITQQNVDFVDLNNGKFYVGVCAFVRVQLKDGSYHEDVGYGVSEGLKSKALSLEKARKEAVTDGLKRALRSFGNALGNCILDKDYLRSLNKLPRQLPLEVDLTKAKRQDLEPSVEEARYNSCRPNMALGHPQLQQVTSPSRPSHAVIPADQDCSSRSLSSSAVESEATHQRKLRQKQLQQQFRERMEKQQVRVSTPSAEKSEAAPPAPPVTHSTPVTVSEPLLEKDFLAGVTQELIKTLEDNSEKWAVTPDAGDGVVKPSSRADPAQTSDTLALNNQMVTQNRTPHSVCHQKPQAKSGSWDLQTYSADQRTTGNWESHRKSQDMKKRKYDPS
S100A4 MyoIIA: S100A4-myosin IIA interaction inhibition; inhibition, % at 10.7 µM; 0.14% of 360,000 active; S100A4/TAMRA-MyoIIA peptide fluorescence polarization;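 active = mean inhibition of at least 70% across replicates, with every replicate also reaching that level; inconclusive = mean inhibition reaches 70% but some replicates fall short; inactive = mean inhibition below 70%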
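System – human S100A4 monomer protein, biochemical binding assay · Buffer or medium – Calcium-containing HEPES buffer, pH 7.2 · Timing – 5 min between mix addition and reading · Also added – TAMRA-labelled myosin IIA heavy-chain peptide probe, 5 nM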
Hits are given with their value; i = inactive; ? = inconclusive; nt = not tested or not shown; ! = repeats disagree.

SMILES | AF4-AF9 inh | RAD54 inh | GSIS activator | RAD52 inh | S100A4 MyoIIA
CCCC#Cc1ccc([C@H]2[C@@H](CO)N3C(=O)CN(C(=O)Nc4cc(F)ccc4F)C[C@H]23)cc1 | nt | nt | i | nt | nt
CC(=O)Nc1ccc(/C=C(\C#N)S(=O)(=O)c2ccc(C)cc2)cc1 | i | i | 60 | i | i
C/C(=N\NC(=O)CO/N=C(\C)c1cccs1)c1ccc(N)cc1 | i | i | 46 | i | i
COc1ccc2c3c([nH]c2c1)[C@H](CO)N(C(=O)Nc1ccc(F)cc1)CC31CN(Cc2ccccc2OC)C1 | nt | nt | i | nt | nt
CCCn1nc(NC(=O)c2ccco2)c2cc3ccccc3nc21 | nt | nt | 45 | nt | nt
COc1ccc2c3c([nH]c2c1)[C@H](CO)N(C(=O)Nc1ccc(F)cc1)CC31CN(Cc2ccc(F)cc2)C1 | i | nt | i | i | i
O=C(CC1CC1)N[C@H]1C[C@@H]2O[C@@H](CO)CC[C@@H]2O[C@@H]1CCc1ccc(C#Cc2ccccc2)cc1 | i | nt | nt | i | i
Cc1ccc(NC(=O)CN2C(=O)N/C(=C/c3ccc(C)s3)C2=O)cc1 | nt | i | 99 | nt | nt
CNC(=S)N/N=C/c1ccc(-c2ccc(Cl)c([N+](=O)[O-])c2)o1 | i | nt | 46 | i | i
CCCNC(=O)N1CC2(C1)CN(Cc1cccc(OC)c1)[C@H](CO)c1[nH]c3cc(OC)ccc3c12 | i | nt | i | i | i
Fc1cccc(CN2C[C@@H]3N[C@H](C2)C3c2ccc(-c3cncnc3)cc2)c1 (some centres undefined) | i | nt | i | i | i
COc1ccc(/C=C/C(=O)Nc2ccccc2C(=O)O)cc1 | i | i | i | i | i
CC(=O)N1CCCCN2[C@H](CO)[C@H](c3ccc(C#Cc4ccccc4F)cc3)[C@@H]2C1 | i | i | i | i | 97
C[C@@H]1CN([C@@H](C)CO)C(=O)c2cc(C#C[C@@H](C)O)cnc2O[C@@H]1CN(C)C(=O)c1ccncc1 | i | i | i | i | i
C[C@H]1CN([C@@H](C)CO)C(=O)c2cc(-c3cccc(C(=O)N(C)C)c3)cnc2O[C@H]1CN(C)C | i | i | i | i | i
COc1ccccc1NC(=O)CSc1nnc(Cc2ccccc2)o1 | i | i | nt | i | i
CN(CCO)c1nc(NCc2ccccc2)c2cnn(C)c2n1 | i | i | 41 | i | i
Cc1ccc(N(NC(=O)C(O)(c2ccccc2)c2ccccc2)C(=O)CCl)cc1 | nt | nt | 82 | nt | nt
CCOc1ncccc1C(=O)Nc1ccc(S(=O)(=O)Nc2nccs2)cc1 | i | i | 86 | i | i
C[C@H](CO)N1C[C@H](C)[C@H](CN(C)Cc2ccc(-c3ccccc3)cc2)Oc2ccc(NS(=O)(=O)c3ccc(Cl)cc3)cc2C1=O | i | i | i | i | i
COc1ccc(NC(=O)N(C)C[C@@H]2Oc3c(NC(=O)c4nc5ccccc5s4)cccc3C(=O)N([C@@H](C)CO)C[C@@H]2C)cc1 | i | i | i | i | i
C[C@@H]1CCCCO[C@H](CN(C)CC2CCCCC2)[C@H](C)CN([C@H](C)CO)C(=O)c2cc(NC(=O)NC3CCCCC3)ccc2O1 | nt | i | i | nt | nt
CN1CCN(C(=O)[C@@H]2[C@@H](CO)[C@@H]3Cn4c(ccc(C5=CCCCC5)c4=O)[C@H]2N3S(C)(=O)=O)CC1 | i | i | i | i | i
CCOc1ccccc1CNS(=O)(=O)c1cc(-c2cc(C)no2)ccc1OC | i | i | i | i | i
COc1ccc2nc3ccccc3[n+]([O-])c2c1 | i | i | i | i | i
SMILES | AF4-AF9 inh | RAD54 inh | GSIS activator | RAD52 inh | S100A4 MyoIIA
CC1(C(=O)NS(=O)(=O)c2ccc(Cl)s2)CCN1C(=O)C1(c2ccc(Cl)cc2)CCC1 (centres undefined) | i | i | 59 | i | i
O=C1c2cccnc2C(Nc2cccc(F)c2)N1Cc1ccco1 (centres undefined) | i | i | 70.5 | i | i
CCOc1ccc(C(=O)N/N=C/c2cc(Cl)ccc2[N+](=O)[O-])cc1 | nt | nt | 92 | nt | nt
O=C(Nc1ccc2c(c1)OCCO2)c1cccnc1Oc1ccccc1 | i | i | i | i | i
Cc1ccc(S(=O)(=O)N[C@@H]2CC[C@H](CC(=O)N3CCC(Cc4ccccc4)CC3)O[C@@H]2CO)cc1 | i | i | i | i | i
CCC(C)N(C(=O)CSc1nncn1C)C1CCS(=O)(=O)C1 (centres undefined) | i | i | 102 | i | i
COc1cccc(CNC(=O)[C@H]2CCCN2C(=O)[C@H]2CCCN2C(=O)c2ccc(C)cc2)c1 | i | nt | i | i | i
CC(=O)c1cccc(NC2c3ncccc3C(=O)N2Cc2ccco2)c1 (centres undefined) | i | i | 49.8 | i | i
COc1ccc(/C=N/N(C(C)=O)c2nc(-c3ccc(C)cc3)cs2)cc1 | nt | i | 146.4 | nt | nt
C[C@H]1CN([C@@H](C)CO)C(=O)Cc2cc(NC(=O)NC3CCCCC3)ccc2O[C@@H]1CN(C)C(=O)Nc1ccc(C(F)(F)F)cc1 | i | i | i | i | i
C[C@H](CO)N1C[C@H](C)[C@@H](CN(C)C(=O)c2ccncc2)OCCCC[C@H](C)Oc2ccc(NC(=O)C3CCCCC3)cc2C1=O | nt | nt | i | nt | nt
